Screens from PubChem.
bCat KO growth = primary screen for growth suppressors in beta-catenin knockout HCT116 cells (colon tumor, human). HCT116 beta-catenin knockout viability, CellTiter-Glo, 60 h; stronger effect = lower value. viability, % at 10 µM. hit rate 1.5% among 140,000. AID 818, 2007;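 active = viability at or under a set limit, the compound median less 4 SD, cut at about 6% in these data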
HUVEC prolif 384 = inhibitors of HUVEC proliferation, primary screen, cell-based, 384-well; hit rate 1.1% among 86,000; CellTiter-Glo luminescence, 72 h; stronger effect = lower value; viability, % at 10 µM (by protocol);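 active = viability at or below 30%; inactive = viability above 30%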
Fibroblast inh = antiproliferative effect on LL 47 fibroblasts – human, LL 47 cells, CellTiter-Glo luminescence, primary screen. LL 47 human lung fibroblast viability, ATP luminescence; stronger effect = lower value. viability, % at 10 µM. hit rate 1.1% among 85,000. AID 719, 2007;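 active = viability at or below 50% in the single dose screen; inactive = viability above 50%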;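 also: compound exposure lasted 72 h before the ATP readout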
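Material: Human LL 47 lung fibroblast cells | Input: 1,150 cells/well | Buffer or medium: IMEM plus 15% FBS | Compound dosing: 0.1% DMSO in all compound wells | Times: Overnight cell rest, 72 h compound treatment at 37 °C | Signal: CellTiter-Glo luminescence measuring cellular ATP | Measure: % viability versus median cells-only luminescence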
PTEN del growth = growth suppression of PTEN-null HCT116, primary screen, cell-based, CellTiter-Glo; HCT116 PTEN-null viability, 60 h; stronger effect = lower value; viability, % at 10 µM; hit rate 1.2% among 140,000; AID 827, 2007;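 active = viability at or below a set limit, 4 SD under the median of all tested compounds, cut at about 3.7% in these data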;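 also: PTEN knockout HCT116 line with beta catenin targeted HCT116 as companion control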
H69AR growth 86K = proliferation blockers of H69AR lung cancer cells, primary screen, cell-based, human, 86K library. H69AR lung tumor viability, ATP luminescence, 72 h; stronger effect = lower value. viability, % at 10 µM. hit rate 6% among 85,000. AID 598, 2007;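 active = viability at or below 40%; inactive = viability above 40%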;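 also: multidrug resistant small cell line overexpressing MRP-1 efflux transporter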
Each line names hits and unclear results; the compound was inactive in the other large screens. Only a selection was taken, and hits are over-represented in it overall.

Cc1c(C(=O)Nc2ccncc2)sc2nc(-c3ccc(F)cc3)cn12	HUVEC prolif 384 29, H69AR growth 86K 17
COc1ccc(-n2cc(-c3ccc(C)cc3)[n+]3c2SCC3)cc1	none (no result: HUVEC prolif 384, Fibroblast inh, H69AR growth 86K)
Cc1c(CCC(C)C)c(=O)n2c([nH]c3ccccc32)c1C#N	H69AR growth 86K 31
COc1ccc(C(=O)/C=C/c2ccccc2C(F)(F)F)cc1	none (no result: HUVEC prolif 384, Fibroblast inh, H69AR growth 86K)
C=C(C)Cn1c(SCC(=O)N/N=C/c2cccc(O)c2)nc2ccccc2c1=O	none (no result: HUVEC prolif 384, Fibroblast inh, H69AR growth 86K)
CCOc1cc(C(=S)N2CCOCC2)ccc1OS(=O)(=O)c1ccccc1[N+](=O)[O-]	none (no result: HUVEC prolif 384, Fibroblast inh, H69AR growth 86K)
CCn1c2ccccc2c2cc(NC(=O)CSc3nnc(-c4cccc(OC)c4)n3N)ccc21	none (no result: HUVEC prolif 384, Fibroblast inh, H69AR growth 86K)
COc1cc2cc(CN(CCc3ccccc3C)C(=S)NCCCN(C)C)c(=O)[nH]c2cc1OC	bCat KO growth 2.2, PTEN del growth 1.8 (no result: HUVEC prolif 384, Fibroblast inh, H69AR growth 86K)
CC(C)(C)n1[nH]c2c3c(ccc2c1=O)C(=O)c1ccccc1C3=O	HUVEC prolif 384 3.3
CCCCCCOc1ccc(/C(N)=N/O)cc1	H69AR growth 86K 35.3
CCCCN(C)C(=O)C1CCC(=O)N(c2cc(OC)c(OC)c(OC)c2)C1c1ccc(OC)cc1 (stereo not drawn)	bCat KO growth 0.9, PTEN del growth 0.7
CCOc1ccc(NC(=O)COC(=O)C23CC4CC(CC(C4)C2)C3)c([N+](=O)[O-])c1	none (no result: HUVEC prolif 384, Fibroblast inh, H69AR growth 86K)
COc1cc(C(=O)Oc2c(CN3CCOCC3)cc(Cl)c3cccnc23)cc(OC)c1OC	bCat KO growth 2.4, Fibroblast inh 4.7, PTEN del growth 1.5, H69AR growth 86K 2.1
CCCCCn1c(N)c(-c2nc3ccccc3s2)c2c([N+](=O)[O-])nn(C)c(=O)c21	H69AR growth 86K 14.6
Cc1c(N=C(N)/N=C(\N)Nc2ccc(Br)cc2)c(=O)n(-c2ccccc2)n1C	none (no result: HUVEC prolif 384, Fibroblast inh, H69AR growth 86K)
CCCNC(=O)COC(=O)c1cc2c(=O)n3ccccc3nc2s1	none (no result: HUVEC prolif 384, Fibroblast inh, H69AR growth 86K)
COC(=O)c1cc(NC(=O)c2ccc(Cn3cc(Cl)cn3)o2)cc(C(=O)OC)c1	Fibroblast inh 6.8, H69AR growth 86K 2.7
CN(CC(=O)Nc1nc2ccccc2s1)S(=O)(=O)c1ccc(Br)cc1	none
Cc1cc(C)c(NS(=O)(=O)c2ccc3c(c2)NC(=O)CC(=O)N3)c(C)c1	none (no result: HUVEC prolif 384, Fibroblast inh, H69AR growth 86K)
C=CCNC(=O)CSc1nc2cc(C(=O)OCC)ccc2n1CC	H69AR growth 86K 26
Cc1sc2nc(CN3CCOCC3)nc(NS(=O)(=O)c3ccccc3)c2c1C	none
CCCN1C(=O)C(O)(CC(=O)c2cccc(OC)c2)c2ccccc21 (stereo not drawn)	H69AR growth 86K 28
CCOC(=O)N1CCC(N2CCN(S(=O)(=O)c3ccc(C)cc3)CC2)CC1	H69AR growth 86K 29
COc1ccc2c(c1OC)C(=O)N1c3ccccc3C(=O)N(c3ccccc3F)C21 (stereo not drawn)	H69AR growth 86K 3.7
Cc1cc(NC(=O)CN2CCC(n3nnc4cc(C(F)(F)F)ccc43)CC2)no1	none
Cc1ccc(Cn2c(=O)n(CCC(=O)NCc3ccc4c(c3)OCO4)c(=O)c3ccccc32)cc1	none
Cc1csc(NC(=O)Nc2ccc(Cl)cc2)n1	none
COc1cc(C(=O)N2CCCN(c3nc4cc(C)ccc4cc3C#N)CC2)cc(OC)c1OC	H69AR growth 86K 9.8 (no result: bCat KO growth, PTEN del growth)
COC(=O)C1=C(C(=O)OC)SC(=C2C(=S)C(C)(C)N(C(=O)CC(C)C)c3ccccc32)S1	H69AR growth 86K 17 (no result: PTEN del growth)
COn1c(C)c(C(C)=O)c2c3nonc3ccc21	H69AR growth 86K 33
CCCOc1ccccc1C1CC(=O)Nc2cc3c(cc21)OCCO3 (stereo not drawn)	none (no result: HUVEC prolif 384, Fibroblast inh, H69AR growth 86K)
CC1(C)C(c2ccccc2)=[N+]([O-])CN1O	H69AR growth 86K 34 (no result: Fibroblast inh)
CCOc1ccccc1C1CC(=O)Nc2cc3c(cc21)OCCO3 (stereo not drawn)	H69AR growth 86K 30.2
Cc1cc(C)n2nc(SCc3cc(=O)n4c(C)cccc4n3)nc2n1	none (no result: bCat KO growth, PTEN del growth)
O=C(N=Nc1c(O)n(Cc2ccccc2)c2ccccc12)c1cc2ccccc2cc1O	bCat KO growth 1.7, PTEN del growth 1.5 (no result: HUVEC prolif 384, Fibroblast inh, H69AR growth 86K)
O=C(Cc1ccccc1)Nc1ccc2oc(-c3cccnc3)nc2c1	none
Cc1ccc(S(=O)(=O)/N=C(\CSC(N)=O)Nc2ccccc2)cc1	H69AR growth 86K 24
N#Cc1ccccc1S(=O)(=O)N1CCN(c2ccc(S(=O)(=O)N3CCOCC3)cn2)CC1	none
COCCCn1[nH]c2c3c(ccc2c1=O)C(=O)c1ccccc1C3=O	HUVEC prolif 384 6.8
COc1cc(C2CC(=O)c3c([nH]c(C(=O)OCCOC(C)C)c3C)C2)cc(OC)c1OC (stereo not drawn)	none (no result: HUVEC prolif 384, Fibroblast inh, H69AR growth 86K)
CCc1ccc(N2C(=O)CC(N(CC3CCCO3)C(=O)/C=C/C(=O)O)C2=O)cc1 (stereo not drawn)	none (no result: HUVEC prolif 384, Fibroblast inh, H69AR growth 86K)
CCCOc1ccc2oc(=O)c3c(c2c1)CCCN3C(=O)CN1CCc2ccccc2C1	H69AR growth 86K 39.6
CCOC(=O)CSc1nc2cc(C)ccc2cc1C#N	H69AR growth 86K 34
O=C(/C=C/NNC(=O)c1ccccc1)c1ccc(Br)cc1	H69AR growth 86K 34
CSCCC(NC(=O)c1ccccc1)C(=O)Nc1ccc(NC(C)=O)cc1 (stereo not drawn)	none (no result: HUVEC prolif 384, Fibroblast inh, H69AR growth 86K)
Cc1cc(N/N=C/c2ccc(O)cc2O)nc(-c2ccccc2O)n1	bCat KO growth 5.9, PTEN del growth 2.7 (no result: HUVEC prolif 384, Fibroblast inh, H69AR growth 86K)
COc1ccccc1-n1cnc2cc(NC(=O)c3ccco3)ccc21	H69AR growth 86K 22
C/C=C/COC(=O)c1[nH]c2c(c1C)C(=O)CC(c1ccco1)C2 (stereo not drawn)	H69AR growth 86K 29.5
O=C(N/N=C/c1ccccn1)c1ccc(Br)cc1	bCat KO growth 3.6, PTEN del growth 3.6 (no result: HUVEC prolif 384, Fibroblast inh, H69AR growth 86K)
COc1ccc(NC(=S)N(CCN(C)C)C(C)c2ccco2)cc1Cl (stereo not drawn)	none (no result: HUVEC prolif 384, Fibroblast inh, H69AR growth 86K)
CCN(CCNC(=O)C1CCN(S(C)(=O)=O)CC1)c1ccccc1	none
COc1ccc(N2CC(NC(=O)NCC(C)C)CC2=O)cc1 (stereo not drawn)	none (no result: HUVEC prolif 384, Fibroblast inh, H69AR growth 86K)
Cc1ccc(-c2c(C#N)c(N)nc3c2CCCCC3)cc1	none
Cc1ccc(NC(=O)/C=C/c2ccc([N+](=O)[O-])s2)cc1	none (no result: HUVEC prolif 384, Fibroblast inh, H69AR growth 86K)
N#Cc1cc(C(=O)c2ccccc2OCC(=O)Nc2ccccc2Cl)cn(C2CCCCC2)c1=O	none (no result: HUVEC prolif 384, Fibroblast inh, H69AR growth 86K)
CC(=O)n1c(Cl)c(NC(=O)CCl)c2ccccc21	H69AR growth 86K 1.5
O=[N+]([O-])c1c(NCCCO)cc(Sc2nc3ccccc3s2)c2nonc12	bCat KO growth 2.3, PTEN del growth 3.6 (no result: HUVEC prolif 384, Fibroblast inh, H69AR growth 86K)
O=C(O)c1ccccc1C(=O)N1CCN(c2cccc(Cl)c2)CC1	none
Cc1ccc(-n2[nH]c3c4c(ccc3c2=O)C(=O)c2ccccc2C4=O)cc1	none (no result: HUVEC prolif 384, Fibroblast inh, H69AR growth 86K)
CC1(C)Cc2c(cnn2-c2ccccc2)C(=O)/C1=N\NC(=O)c1ccccc1O	none
O=C(Nc1ccc(N2CCOCC2)c(Cl)c1)c1ccc(Br)o1	H69AR growth 86K 20
